Entries after “also recorded” stand apart in the source; their conditions may differ.

The text below walks through data of PMC8054679 (Analytical biochemistry, 2020).

Assay [1] has as its system Hsp70-CHIP interaction (myc-LgBiT-IEEVD / SmBiT-CHIP-FLAG). The class given is cell-based. To be noted: for effect on NanoBiT luminescence, single dose: 5 μM, 6 hours, mean ± SD (n=3). Summed up: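 Stable reporter cells induced overnight with dox 100 μg/mL in 96-well plates. Peptides (DMSO-dissolved) given at 10 µM for 1 h; small-molecule inhibitors given at 5 µM for 6 h. Live-cell substrate added in Opti-Mem, 5 min dark at room temperature, then read at 500 ms integration. Uninduced background subtracted; normalized to DMSO control as percent; mean ± SD, n=3.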

Assay [2] concerns Hsp70. Nature of the assay: Western blot of lysate protein levels: Hsp70. Type of assay: cell-based. To be noted: compared to vehicle; western blot of treated NanoBiT cells. In a few lines:
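Reporter cells dox-induced overnight, then given test compound for 6 h. Inputs denatured 5 min at 95 °C. Blots blocked 1 h, primary antibody 1:1000 overnight at 4 °C, secondary 1:10000 for 1 h.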
For orientation: In western blotting, separated proteins are transferred to a membrane and probed.

Assay [3] relates to NanoBiT reporter components (myc-LgBiT-IEEVD, SmBiT-CHIP-FLAG). Nature of the assay: Western blot of lysate protein levels: NanoBiT reporter components. Type of assay: cell-based. The note with it: anti-myc or anti-FLAG.
Assay [4] concerns dox-inducible NanoBiT reporter in NanoBiT cells. Nature of the assay: NanoBiT luminescence assay of dox-dependence and signal stability. The note with it: dox 100 μg/mL, 24 hours. Type of assay: cell-based. In a few lines: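 HEK293 Flp-In T-REx cells electroporated with a bicistronic myc-LgBiT-IEEVD/SmBiT-CHIP-FLAG vector plus pOG44, selected with 100 µg/mL hygromycin, and cloned. Cells cultured in 96-well plates ±dox 100 μg/mL for 24 h. Live-cell furimazine substrate added in Opti-Mem, 5 min dark at room temperature, then read at 500 ms integration. Uninduced-cell background subtracted; mean ± SD, n=3.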

Assay [5] concerns CHIP TPR domain. The note with it: cited from earlier work.

Consider `CO[C@H]1/C=C\C=C(/C)C(=O)NC2=CC(=O)C(NCCN(C)C)=C(C[C@@H](C)C[C@H](OC)[C@H](O)[C@@H](C)/C=C(\C)[C@@H]1OC(N)=O)C2=O` [17-DMAG, 17-dimethylaminoethylamino-17-demethoxygeldanamycin], for which the “effect on NanoBiT luminescence, single dose” value in assay [1] (percent of DMSO control) was “reduced the luminescence”. In assay [2], the “total abundance of Hsp70 in the lysate” value is reported as “increased the total abundance of Hsp70 in the lysate; also recorded: induces Hsp70 levels”.
Regarding `CCn1c(=O)/c(=C2\Sc3cc(Cl)ccc3N2C)s/c1=C\c1scc[n+]1Cc1ccccc1.[Cl-]` [JG-98], in assay [1] (percent of DMSO control), the “effect on NanoBiT luminescence, single dose” value was “reduced luminescence”. In addition, the “stability/expression of NanoBiT reporter components” value in assay [3] is listed as “partially destabilized both components of the NanoBiT reporter”.
`CCn1c(=O)/c(=C2\SCCN2C)s/c1=C\c1scc[n+]1Cc1ccccc1.[Cl-]` [JG-258]: in assay [1] (percent of DMSO control), the “effect on NanoBiT luminescence, single dose” value was “but not an inactive control, JG-258, reduced luminescence”.
The molecule `C[C@H]1c2cccc(O)c2C(=O)C2=C(O)[C@]3(O)C(=O)C(C(N)=O)=C(O)[C@@H](N(C)C)[C@@H]3[C@@H](O)[C@@H]21` [dox, doxycycline] showed a luminescence with dox in assay [4] (mean ± SD (n=3)) of 47300 ± 1270 RLU. Further, the “fold increase of luminescence compared to control without dox” value in assay [4] (n=3) is 31 fold. Also, the “stability/expression of NanoBiT reporter components” value in assay [3] is on record as “both reporter components were expressed in response to dox, with little background”.
On to Ac-LWWPD, for which the “efficacy in the NanoBiT assay” value in assay [1] (discussion statement, peptide without CPP) is recorded as “no efficacy”. In addition, in assay [5] (in vitro, see Figure 1 (FP, adapted from ref 21)), the “affinity for CHIP in vitro” value is on record as “sub-micromolar affinity”.
In the case of LWWPD, in assay [5] (FP, peptide in vitro, fold better than IEEVD), the “binding to CHIP's purified TPR domain relative to IEEVD” value is on record as “at least 10 fold”.
As for R9-LWWPD, the “reduction of NanoBiT luminescence” value in assay [1] (10 μM peptide, 1 hour, normalized to DMSO control, n=3) is recorded as “approximately 40%”. For the same molecule, the “effect on NanoBiT luminescence, peptides, single dose” value in assay [1] (10 μM, 1 hour, percent of DMSO control, n=3) is recorded as “cell active inhibitor”.
